Experimental data gathered from unrelated publications.
Lines come from different studies, so protocols differ.
Cell line: HepG2
Read-out: cell growth or viability

Compound	technique	concentration	time	quantity	value
O=C(CN1C(=O)/C(=C/c2ccccn2)SC1=S)Nc1ccccc1	MTT	10 µM		inhibition	10.2%
COc1ccc(NC(=O)c2c(Nc3ccccc3)sc(C(=O)NN=Cc3ccccc3)c2NC(C)=O)cc1	SRB	0.1 µM	48 h	viability	78.1%
Cc1ccc2nc(-c3ccc(Cl)cc3)[nH]c2c1	MTT		48 h	IC50	28.9 µM
O=C(CN1C(=O)/C(=C/c2ccncc2)SC1=S)Nc1ccccc1	MTT	10 µM		inhibition	11.8%
CCn1cc(-c2nc(C)no2)c(=O)c2cc(F)c(N3CCCCCC3)cc21	ATP luminescence		48 h	EC50	> 40 µM
COc1cccc(NC(=O)CN2C(=O)/C(=C/c3cccs3)SC2=S)c1	MTT	10 µM		inhibition	12.2%
O=[N+]([O-])c1ccc(-c2nc3ccccc3[nH]2)cc1	MTT		48 h	IC50	21 µM
COc1cccc(/C=C2\SC(=S)N(CC(=O)Nc3ccccc3)C2=O)c1	MTT	10 µM		inhibition	13.9%
CCOc1ccc(-c2nc3ccccc3n2Cc2ccccc2)cc1	MTT			IC50	33.8 µM
CCOC(=O)c1ccc(NC(=O)C2=C3C(=Nc4ccccc43)NC2=O)cc1	MTT	50 µM	24 h	viability	42.7%
COc1ccc(NC(=O)c2c(Nc3ccccc3)sc(C#N)c2NC(=O)CNc2ccc(O)cc2)cc1	SRB	10 µM	48 h	viability	61.6%
Cc1ccc(-c2cc(-c3ccc4oc(=O)cc(C)c4c3O)nc(N)n2)cc1	MTT	128 µg/mL	72 h	inhibition	27%
COc1cccc(NC(=O)CN2C(=O)/C(=C/C3CC3)SC2=S)c1	MTT	10 µM		inhibition	12.1%
CCCC1CCN(c2cc3c(cc2F)c(=O)c(C(=O)OCC)cn3CC)CC1	ATP luminescence		48 h	EC50	> 40 µM
Cc1cc(=O)oc2ccc(-c3cc(-c4ccccc4)nc(N)n3)c(O)c12	MTT	128 µg/mL	72 h	inhibition	20%
COc1ccc(NC(=O)c2c(Nc3ccccc3)sc(C#N)c2NC(=O)CNc2ccc(OC)c(OC)c2)cc1	SRB	1 nM	48 h	viability	100%
Cc1cc(=O)oc2ccc(-c3cc(-c4ccc(Br)cc4)nc(N)n3)c(O)c12	MTT	8 µg/mL	72 h	inhibition	0%
c1cncc(-c2nc3ccccc3[nH]2)c1	MTT		48 h	IC50	70.6 µM
CCn1cc(-c2nnc(-c3cccnc3)o2)c(=O)c2cc(F)c(N3CCC(C)CC3)cc21	ATP luminescence		48 h	EC50	> 40 µM
COc1ccc(NC(=O)c2c(Nc3ccccc3)sc(C#N)c2NC(=O)CNc2ccccc2[N+](=O)[O-])cc1	SRB	10 nM	48 h	viability	92.5%
Cc1cc(=O)oc2ccc(-c3cc(-c4cccs4)nc(N)n3)c(O)c12	MTT	2 µg/mL	72 h	inhibition	0%
O=C(CN1C(=O)/C(=C/c2ccccc2Cl)SC1=S)Nc1ccccc1	MTT	10 µM		inhibition	11%
COc1cccc(-c2nc3ccc(C)cc3[nH]2)c1	MTT		48 h	IC50	26.9 µM

Compound	technique	concentration	time	quantity	value
CCOC(=O)c1ccc(N2C(N)=C(C#N)C3(C(=O)Nc4ccccc43)C(C#N)=C2O)cc1 (stereo not drawn)	MTT	50 µM	24 h	viability	17.9%
COc1ccc(NC(=O)c2c(Nc3ccccc3)sc(C(=O)NN=Cc3cc(OC)c(OC)c(OC)c3)c2NC(C)=O)cc1	SRB	10 µM	48 h	viability	42.9%
CCn1cc(-c2nc(C)no2)c(=O)c2cc(F)c(N3CCCC3)cc21	ATP luminescence		48 h	EC50	> 40 µM
CC(=O)Nc1cccc(-n2c(=O)n(C3CC3)c(=O)c3c(Nc4ccc(I)cc4F)n(C)c(=O)c(C)c32)c1	resazurin	50 nM	72 h	viability	43.3%
Cc1cc(=O)oc2ccc(-c3cc(-c4ccc(Cl)cc4)nc(N)n3)c(O)c12	MTT	32 µg/mL	72 h	inhibition	65%
COc1ccc(NC(=O)c2c(Nc3ccccc3)sc(C#N)c2NC(=O)CNc2ccccc2)cc1	SRB	0.1 µM	48 h	viability	82.4%
CCOC(=O)c1ccc(-n2c(C)cc(/C=C/c3ccc(OCC)cc3)c(C#N)c2=O)cc1	MTT	100 µM	24 h	viability	40.7%
COc1ccc(-c2cc(-c3ccc4oc(=O)cc(C)c4c3O)nc(N)n2)cc1	MTT	8 µg/mL	72 h	inhibition	0%
CC(C)(CO)Cn1nc(-c2ccc3nc(OCC(F)(F)F)ccc3c2)c2c(N)ncnc21				GI50	> 10 µM
Cc1cc(Nc2ccc(C(=O)N/N=C/c3nc4ccccc4[nH]3)cc2)c2cccc(O)c2n1	MTT	20 µM		inhibition	46.4%
Cc1ccc2nc(-c3ccc4c(c3)OCO4)[nH]c2c1	MTT		48 h	IC50	79 µM
CCOC(=O)c1ccc(-n2c(-c3ccc(C)cc3)cc(-c3ccc(O)cc3)c(C#N)c2=O)cc1	MTT	1.56 µM	24 h	viability	100%
COc1ccc(C=NNC(=O)c2sc(Nc3ccccc3)c(C(=O)Nc3ccc(OC)cc3)c2NC(C)=O)cc1	SRB	1 nM	48 h	viability	102%
Cc1cc(Nc2ccc(C(=O)N/N=C/c3cccs3)cc2)c2cccc(O)c2n1	MTT	20 µM		inhibition	49%
CCOC(=O)c1ccc(-n2c(N)c(C#N)c(CC#N)c(C#N)c2=O)cc1	MTT	25 µM	24 h	viability	50.9%
COc1ccc(NC(=O)c2c(Nc3ccccc3)sc(C(=O)NN=Cc3ccc(Cl)cc3)c2NC(C)=O)cc1	SRB	10 nM	48 h	viability	95.2%
CCOC(=O)c1ccc(-n2c(C)cc(C)c(C#N)c2=O)cc1	MTT	100 µM	24 h	viability	36.4%
CCCC1CCN(c2cc3c(cc2F)c(=O)c(-c2nc(C)no2)cn3CC)CC1	ATP luminescence		48 h	EC50	> 40 µM
C=CCn1c(-c2ccc(Cl)cc2)nc2ccc(C)cc21	MTT			IC50	38.8 µM
O=C(N/N=C/c1cccn1CCN1CCCCC1)Nc1cc2c(Nc3ccc(F)c(Cl)c3)ncnc2cc1O[C@H]1CCOC1	MTT		72 h	IC50	0.59 µM
Cc1ccc2nc(-c3ccco3)[nH]c2c1	MTT		48 h	IC50	> 100 µM
O=C(CN1C(=O)/C(=C/c2ccccc2F)SC1=S)Nc1ccccc1	MTT	10 µM		inhibition	7.65%
